# What was measured:
# [1] = system: L1210; test: Inhibition of L1210 lymphoid leukemia cells 72 hr after administration (length of preincubation=0 hr); type: functional, cell-based; settings: Mus musculus
# In short: (§1)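 L1210 cells (2×10^4/well) exposed continuously to serially diluted compound in Fischer's medium with 10% horse serum for up to 72 h. Viable cells were counted by Trypan blue exclusion at 24, 48 and 72 h. IC50 is the concentration giving 50% growth inhibition, estimated from response curves of three separate experiments.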
# [2] = system: L1210; test: Inhibition of L1210 lymphoid leukemia cells 24 hr after administration (length of preincubation=0 hr); type: functional, cell-based; settings: Mus musculus; in short: as §1
# [3] = system: L1210; test: Inhibition of L1210 lymphoid leukemia cells 48 hr after administration (length of preincubation=0 hr); type: functional, cell-based; settings: Mus musculus; in short: as §1
# [4] = Half life in human plasma; type: ADME
# In short: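 Compound ([…]) incubated in 1 mL fresh human plasma at 37 °C against a buffer reference; hydrolysis followed by change in absorption at 325 nm (ϵ 1.55). Initial concentration about 2 × 10^-4 M; apparent first-order kinetics, with the pseudo-first-order rate constant given by k = 0.693/t1/2.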
SMILES,IC50 [1] [nM],IC50 [2] [nM],IC50 [3] [nM],half-life [4] [h]
Nc1ccn([C@@H]2O[C@H](CO)[C@@H](O)[C@@H]2O)c(=O)n1 [CYTARABINE],10,100,10,
CC(C)C[C@H](NC(=O)[C@H](N)C(C)C)C(=O)N[C@@H](CCCCN)C(=O)N(C)c1ccn([C@@H]2O[C@H](CO)[C@@H](O)[C@@H]2O)c(=O)n1.N=C(N)c1ccc(CS(=O)(=O)F)cc1,10,1000,5,5.5

# Source: ChEMBL document CHEMBL1126194, “Synthesis and functional evaluation of a peptide derivative of 1-beta-D-arabinofuranosylcytosine” (J Med Chem, 1992)
